Data reported in ChEMBL document CHEMBL4689842, “EUbOPEN Chemogenomics Library wave 1” (2021).

System: Fibroblast
Assay: Multiplex assay against human fibroblast
Assay type: toxicity, cell-based
Procedure, shortened: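 Imaging took place on a CQ1 microscope at 37°C and 5% CO2 once compound had been added to live cells stained at seeding with Hoechst33342, BioTracker Green Microtubule Cytoskeleton Dye, MitoTracker Red and Annexin V Alexa Fluor 680. CellPathfinder machine-learning gating classed cells as Hoechst high-intensity objects or normal cells, classed normal cells as having healthy, pyknosed or fragmented nuclei, and classed pyknosed cells as mitotic or apoptotic. Tubulin, mitochondrial-mass and membrane-permeability phenotypes are per cents of the healthy-nucleus cells.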

[1] = 12 h, 1 µM, compound concentration 1 uM, replicate 1
[2] = 12 h, 1 µM, compound concentration 1 uM, replicate 2
[3] = 12 h, 10 µM, compound concentration 10 uM, replicate 1
[4] = 12 h, 10 µM, compound concentration 10 uM, replicate 2
[5] = 24 h, 1 µM, compound concentration 1 uM, replicate 1
[6] = 24 h, 1 µM, compound concentration 1 uM, replicate 2
[7] = 24 h, 10 µM, compound concentration 10 uM, replicate 1
[8] = 24 h, 10 µM, compound concentration 10 uM, replicate 2
[9] = 48 h, 1 µM, compound concentration 1 uM, replicate 1
[10] = 48 h, 1 µM, compound concentration 1 uM, replicate 2
[11] = 48 h, 10 µM, compound concentration 10 uM, replicate 1
[12] = 48 h, 10 µM, compound concentration 10 uM, replicate 2

Cc1cc2c(cc1N1C(=O)c3cccc4c(CCCO)ccc(c34)C1=O)n(C)c(=O)n2C
Population Apoptotic (%) [1]: 68% | Population Fragmented Nuclei (%) [1]: 19% | Population Healthy Nuclei (%) [1]: 49% | Population Hoechst High Intensity Objects (%) [1]: 17% | Population Membrane Permeable-Phenotype (%) [1]: 30% | Population Mitochondria Different-Phenotype (%) [1]: 8% | Population Mitotic Cells (%) [1]: 31% | Population Normal (%) [1]: 82% | Population Pyknosed Nuclei (%) [1]: 31% | Population Tubulin-Different-Phenotype (%) [1]: 41% | Total Cell Count [1]: 148 | Population Apoptotic (%) [2]: 0% | Population Fragmented Nuclei (%) [2]: 6% | Population Healthy Nuclei (%) [2]: 90% | Population Hoechst High Intensity Objects (%) [2]: 8% | Population Membrane Permeable-Phenotype (%) [2]: 1% | Population Mitochondria Different-Phenotype (%) [2]: 22% | Population Mitotic Cells (%) [2]: 100% | Population Normal (%) [2]: 91% | Population Pyknosed Nuclei (%) [2]: 3% | Population Tubulin-Different-Phenotype (%) [2]: 24% | Total Cell Count [2]: 104 | Population Apoptotic (%) [3]: 68% | Population Fragmented Nuclei (%) [3]: 21% | Population Healthy Nuclei (%) [3]: 46% | Population Hoechst High Intensity Objects (%) [3]: 12% | Population Membrane Permeable-Phenotype (%) [3]: 21% | Population Mitochondria Different-Phenotype (%) [3]: 7% | Population Mitotic Cells (%) [3]: 31% | Population Normal (%) [3]: 87% | Population Pyknosed Nuclei (%) [3]: 31% | Population Tubulin-Different-Phenotype (%) [3]: 72% | Total Cell Count [3]: 126 | Population Apoptotic (%) [4]: 37% | Population Fragmented Nuclei (%) [4]: 20% | Population Healthy Nuclei (%) [4]: 63% | Population Hoechst High Intensity Objects (%) [4]: 9% | Population Membrane Permeable-Phenotype (%) [4]: 29% | Population Mitochondria Different-Phenotype (%) [4]: 77% | Population Mitotic Cells (%) [4]: 62% | Population Normal (%) [4]: 90% | Population Pyknosed Nuclei (%) [4]: 16% | Population Tubulin-Different-Phenotype (%) [4]: 96% | Total Cell Count [4]: 54 | Population Apoptotic (%) [5]: 46% | Population Fragmented Nuclei (%) [5]: 20% | Population Healthy Nuclei (%) [5]: 55% | Population Hoechst High Intensity Objects (%) [5]: 19% | Population Membrane Permeable-Phenotype (%) [5]: 31% | Population Mitochondria Different-Phenotype (%) [5]: 5% | Population Mitotic Cells (%) [5]: 53% | Population Normal (%) [5]: 80% | Population Pyknosed Nuclei (%) [5]: 24% | Population Tubulin-Different-Phenotype (%) [5]: 41% | Total Cell Count [5]: 130 | Population Apoptotic (%) [6]: 40% | Population Fragmented Nuclei (%) [6]: 7% | Population Healthy Nuclei (%) [6]: 87% | Population Hoechst High Intensity Objects (%) [6]: 3% | Population Membrane Permeable-Phenotype (%) [6]: 0% | Population Mitochondria Different-Phenotype (%) [6]: 27% | Population Mitotic Cells (%) [6]: 60% | Population Normal (%) [6]: 96% | Population Pyknosed Nuclei (%) [6]: 5% | Population Tubulin-Different-Phenotype (%) [6]: 17% | Total Cell Count [6]: 96 | Population Apoptotic (%) [7]: 58% | Population Fragmented Nuclei (%) [7]: 22% | Population Healthy Nuclei (%) [7]: 47% | Population Hoechst High Intensity Objects (%) [7]: 15% | Population Membrane Permeable-Phenotype (%) [7]: 13% | Population Mitochondria Different-Phenotype (%) [7]: 17% | Population Mitotic Cells (%) [7]: 41% | Population Normal (%) [7]: 84% | Population Pyknosed Nuclei (%) [7]: 29% | Population Tubulin-Different-Phenotype (%) [7]: 45% | Total Cell Count [7]: 115 | Population Apoptotic (%) [8]: 80% | Population Fragmented Nuclei (%) [8]: 18% | Population Healthy Nuclei (%) [8]: 62% | Population Hoechst High Intensity Objects (%) [8]: 11% | Population Membrane Permeable-Phenotype (%) [8]: 41% | Population Mitochondria Different-Phenotype (%) [8]: 76% | Population Mitotic Cells (%) [8]: 20% | Population Normal (%) [8]: 88% | Population Pyknosed Nuclei (%) [8]: 18% | Population Tubulin-Different-Phenotype (%) [8]: 76% | Total Cell Count [8]: 61 | Population Apoptotic (%) [9]: 34% | Population Fragmented Nuclei (%) [9]: 31% | Population Healthy Nuclei (%) [9]: 45% | Population Hoechst High Intensity Objects (%) [9]: 21% | Population Membrane Permeable-Phenotype (%) [9]: 28% | Population Mitochondria Different-Phenotype (%) [9]: 2% | Population Mitotic Cells (%) [9]: 65% | Population Normal (%) [9]: 78% | Population Pyknosed Nuclei (%) [9]: 22% | Population Tubulin-Different-Phenotype (%) [9]: 30% | Total Cell Count [9]: 129 | Population Apoptotic (%) [10]: 100% | Population Fragmented Nuclei (%) [10]: 28% | Population Healthy Nuclei (%) [10]: 69% | Population Hoechst High Intensity Objects (%) [10]: 9% | Population Membrane Permeable-Phenotype (%) [10]: 21% | Population Mitochondria Different-Phenotype (%) [10]: 1% | Population Mitotic Cells (%) [10]: 0% | Population Normal (%) [10]: 90% | Population Pyknosed Nuclei (%) [10]: 2% | Population Tubulin-Different-Phenotype (%) [10]: 35% | Total Cell Count [10]: 118 | Population Apoptotic (%) [11]: 90% | Population Fragmented Nuclei (%) [11]: 35% | Population Healthy Nuclei (%) [11]: 54% | Population Hoechst High Intensity Objects (%) [11]: 18% | Population Membrane Permeable-Phenotype (%) [11]: 22% | Population Mitotic Cells (%) [11]: 10% | Population Normal (%) [11]: 81% | Population Pyknosed Nuclei (%) [11]: 10% | Population Tubulin-Different-Phenotype (%) [11]: 62% | Total Cell Count [11]: 120 | Population Apoptotic (%) [12]: 66% | Population Fragmented Nuclei (%) [12]: 26% | Population Healthy Nuclei (%) [12]: 68% | Population Hoechst High Intensity Objects (%) [12]: 9% | Population Membrane Permeable-Phenotype (%) [12]: 23% | Population Mitochondria Different-Phenotype (%) [12]: 5% | Population Mitotic Cells (%) [12]: 33% | Population Normal (%) [12]: 90% | Population Pyknosed Nuclei (%) [12]: 6% | Population Tubulin-Different-Phenotype (%) [12]: 85% | Total Cell Count [12]: 55
